pEC50, pIC50: −log10 of the molar value. Blank lines part the entries; values can stand above or below the compound they belong to.
How the values were obtained:
[1] = target: T1, PPARγ (Homo sapiens, UniProt P37231); assay: Cell-based PPARγ transactivation assay; details: for Maximal efficacy: compared to the reference full agonist (2, MRL20); for pEC50: read-out: Cell-based EC50, Cos-1 cells, 3xPPRE luciferase reporter, full-length PPARγ, 24 h, dose-response
T1 sequence (P37231 1-505): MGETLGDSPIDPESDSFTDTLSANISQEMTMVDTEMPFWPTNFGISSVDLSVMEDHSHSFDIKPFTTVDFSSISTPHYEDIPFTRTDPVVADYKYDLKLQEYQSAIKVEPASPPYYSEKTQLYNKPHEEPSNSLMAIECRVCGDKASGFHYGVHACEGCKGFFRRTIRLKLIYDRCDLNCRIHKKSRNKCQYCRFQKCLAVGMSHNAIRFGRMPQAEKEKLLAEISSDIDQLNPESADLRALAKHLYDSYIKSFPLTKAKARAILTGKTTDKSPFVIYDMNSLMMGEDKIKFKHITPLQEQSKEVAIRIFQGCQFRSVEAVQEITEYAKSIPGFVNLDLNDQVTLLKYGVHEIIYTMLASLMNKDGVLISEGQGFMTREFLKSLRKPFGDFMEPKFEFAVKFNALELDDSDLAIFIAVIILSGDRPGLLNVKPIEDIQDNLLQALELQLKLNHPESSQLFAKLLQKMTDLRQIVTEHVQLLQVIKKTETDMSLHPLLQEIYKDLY
Procedure, shortened: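 Cos-1 cells, trypsinized, bulk reverse-transfected 24 h (FuGene6, lipid:DNA 3:1; DMEM + 10% FBS) with 1.5 μg 3xPPRE luciferase reporter plus 1.5 μg full-length PPARγ (pSport6). Replated at 10,000 cells/well, 4 h at 37°C, 5% CO2. Ten-point serial dilution, 5 μM – 200 pM, in triplicate, then 24 h. One-step luciferase reagent, luminescence read. Activity taken as fold over DMSO. Partial and full agonist controls, DMSO negative. EC50 from curve fit.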

[2] = target: T2, PPARγ LBD (Homo sapiens, UniProt P37231); assay: Fluorescence polarization; format: binding; details: read-out: FP Assay IC50; recombinant PPARγ LBD, 5 nM Fluoromone Green ligand, 25°C, 2 hours
T2 sequence (P37231 238-503 limits assumed): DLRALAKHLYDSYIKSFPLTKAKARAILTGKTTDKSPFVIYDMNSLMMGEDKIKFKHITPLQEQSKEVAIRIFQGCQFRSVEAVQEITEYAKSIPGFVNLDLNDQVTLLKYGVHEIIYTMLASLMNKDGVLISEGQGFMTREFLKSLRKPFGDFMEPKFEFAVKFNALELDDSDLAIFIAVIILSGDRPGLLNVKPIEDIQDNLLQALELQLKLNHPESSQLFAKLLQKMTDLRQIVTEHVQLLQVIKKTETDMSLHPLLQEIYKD
Procedure, shortened: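 Competitive FP binding run per kit instructions. 20 ng recombinant PPARγ LBD plus 5 nM Fluoromone Green probe, mixed with an equal volume of screening buffer holding DMSO or test compound. Incubated 2 h at 25°C. Polarization read at 485 nm excitation and 535 nm emission. Rosiglitazone used as positive competitor. IC50 from dose-response curve fit.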

SMILES: COc1ccc(-c2nn(-c3ccccc3)cc2/C=C2/SC(=S)N(CCC(=O)O)C2=O)c(C)c1 [Compound 3]
Maximal efficacy [1]: 44.41%
pEC50 [1]: 6.55
pIC50 [2]: 6.82

SMILES: COc1ccc2nc(N3C(=O)C(O)=C(C(=O)c4ccco4)C3c3ccc(C)o3)sc2c1 (stereo not drawn) [Compound 7]
Maximal efficacy [1]: 41.14%
pEC50 [1]: 5.30
pIC50 [2]: 5.30

SMILES: Cc1ccc2nc(N3C(=O)C(O)=C(C(=O)c4ccc(C)o4)C3c3ccco3)sc2c1 (stereo not drawn) [Compound 8]
Maximal efficacy [1]: 45.76%
pEC50 [1]: 4.74
pIC50 [2]: 4.66

Further lines, results first:

Maximal efficacy [1]: 64.11%
pEC50 [1]: 6.74
pIC50 [2]: 6.76
SMILES: CCn1cnc2c1c(=O)n(Cc1cccc([N+](=O)[O-])c1)c(=O)n2Cc1ccccc1 [Compound 4]

Maximal efficacy [1]: 44.71%
pEC50 [1]: 5.92
pIC50 [2]: 5.70
SMILES: CC(=O)N1N=C(c2ccccc2)CC1c1cn(Cc2ccccc2)c2ccccc12 (stereo not drawn) [Compound 5]

Maximal efficacy [1]: 37.04%
pEC50 [1]: 5.92
pIC50 [2]: 5.52
SMILES: CCOc1ccc2nc(N3C(=O)C(O)=C(C(=O)c4ccco4)C3c3ccco3)sc2c1 (stereo not drawn) [Compound 6]

Reference: publication PMC3517154 (ChemMedChem, 2011)
